The source of these data is ChEMBL document CHEMBL1137156, “Novel substituted 4-phenyl-[1,3]dioxanes: potent and selective orexin receptor 2 (OX(2)R) antagonists” (Bioorg Med Chem Lett, 2004).

Some results are limits rather than exact numbers.

As a reminder, the Ki is the dissociation constant of the complex between target and ligand, obtained from inhibition or displacement. Lower therefore signals tighter binding. As a reminder, the pKb is the negative decadic logarithm of the Kb, by convention in mol/L.

For one assay, the species on record is Homo sapiens. The experiment in a line: Selectivity of Orexin type 2 receptor over Orexin type 1 receptor.
The target of assay [1] is T1, Orexin/Hypocretin receptor type 1 (Homo sapiens, UniProt O43613).
T1 sequence (O43613 whole entry): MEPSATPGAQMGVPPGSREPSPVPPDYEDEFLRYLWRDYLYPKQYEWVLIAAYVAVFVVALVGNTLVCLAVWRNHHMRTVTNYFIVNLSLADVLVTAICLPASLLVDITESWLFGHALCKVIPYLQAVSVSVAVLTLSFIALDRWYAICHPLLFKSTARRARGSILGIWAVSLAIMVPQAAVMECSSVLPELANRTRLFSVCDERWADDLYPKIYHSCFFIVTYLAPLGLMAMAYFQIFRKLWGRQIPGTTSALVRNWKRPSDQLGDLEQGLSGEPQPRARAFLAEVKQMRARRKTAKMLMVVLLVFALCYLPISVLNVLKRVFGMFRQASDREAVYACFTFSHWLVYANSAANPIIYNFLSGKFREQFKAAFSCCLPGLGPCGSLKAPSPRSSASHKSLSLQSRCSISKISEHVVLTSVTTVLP
Nature of the assay: Binding affinity towards human orexin receptor type 1 was determined using [125I]-Orexin A as radio ligand. In short, it runs like this: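 Clonal CHO-K1 cells expressing the orexin receptor, grown adherent on poly-D-lysine-coated plates. Binding in Dulbecco's PBS with 0.1% w/v BSA, 10⁵ cpm ¹²⁵I-orexin A (2200 Ci/mmol) plus test compound, 90-120 min at room temperature. Wells washed with iced buffer, then scintillation counted. Ki with 95% confidence intervals from N = 3 assays.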

The next assay has as its target T2, Orexin receptor type 2 (Homo sapiens, UniProt O43614).
T2 sequence (O43614 whole entry): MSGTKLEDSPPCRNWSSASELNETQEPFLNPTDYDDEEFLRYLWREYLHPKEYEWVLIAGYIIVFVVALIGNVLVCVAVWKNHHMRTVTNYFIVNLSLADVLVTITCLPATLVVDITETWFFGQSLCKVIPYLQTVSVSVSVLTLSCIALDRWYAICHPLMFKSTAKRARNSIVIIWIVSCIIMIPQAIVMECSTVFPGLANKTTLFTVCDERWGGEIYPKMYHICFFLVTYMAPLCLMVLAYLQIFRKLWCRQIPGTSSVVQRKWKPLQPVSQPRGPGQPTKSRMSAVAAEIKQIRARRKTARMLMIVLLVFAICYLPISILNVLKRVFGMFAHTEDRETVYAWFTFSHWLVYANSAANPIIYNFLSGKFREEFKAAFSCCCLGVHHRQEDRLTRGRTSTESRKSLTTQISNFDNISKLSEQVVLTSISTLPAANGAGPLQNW
Nature of the assay: Binding affinity towards human orexin receptor type 2 was determined using [125I]-Orexin A as radio ligand.

Assay [2] deals with T3, Orexin receptor type 2 (Homo sapiens) (UniProt O43614).
T3 sequence (whole entry): T2 sequence (O43614 whole entry)
The experiment in a line: Antagonistic activity towards intracellular calcium levels in cells expressing Orexin receptor type 2. The class given is functional, cell-based. The method in brief: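 Fluo-3 AM-loaded cells expressing OX2R, intracellular Ca⁺⁺ fluorescence. […] For compounds with OX2R pKi above 6.3, pKB came from the orexin B EC50 and IC50s from antagonist dilutions, all on one 96-well plate.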
A general note: A change in cytosolic calcium serves as a functional read-out for many receptors and channels.

With `CC1(C)OC[C@H](NC(=O)Nc2c(Cl)cccc2Cl)[C@H](c2ccccc2)O1`, in the assay filed under Homo sapiens, the Selectivity is over 2. Moreover, the figures for the inhibition constant (Ki) (in assay [1]; on Orexin receptor type 2) were over 10 µM and over 5.01 µM, respectively.
The matching figures for `CC1(C)OC[C@H](NC(=O)Nc2ccccc2-c2ccsc2)[C@H](c2ccccc2)O1`: 30, 2 µM and 0.0794 µM.
The matching figures for `CC1(C)OC[C@H](NC(=O)Nc2ccc(Br)cc2Cl)[C@H](c2ccccc2)O1`: over 900, over 5.01 µM and 0.00631 µM.
The matching figures for `Cc1ccc(NC(=O)N[C@H]2COC(C)(C)O[C@H]2c2ccccc2)c(C)c1`: over 70, over 10 µM and 0.126 µM.
`CC(C)c1ccccc1NC(=O)N[C@H]1COC(C)(C)O[C@H]1c1ccccc1` came in with a Selectivity in the assay listed under Homo sapiens of over 4. Further, the inhibition constant Ki in assay [1] is over 10 µM; at Orexin receptor type 2 it was 2.51 µM.
For the compound `CC1(C)OC[C@H](/N=C(\S)Nc2ccc(Cl)cc2Cl)[C@H](c2ccccc2)O1`, in the assay listed under Homo sapiens, the Selectivity was over 50. The inhibitory constant (Ki) in assay [1] was over 10 µM; on Orexin receptor type 2 it was 0.2 µM.
In the same order, the values of `COc1ccccc1NC(=O)N[C@H]1COC(C)(C)O[C@H]1c1ccccc1` are over 4, over 10 µM and 2.51 µM.
In the same order, the values of `CC1(C)OC[C@H](NC(=O)c2ccc(Cl)cc2Cl)[C@H](c2ccccc2)O1` are over 50, over 10 µM and 0.2 µM.
On to `CC1(C)OC[C@H](NC(=O)Nc2ccc(Br)cc2Br)[C@H](c2ccccc2)O1`, for which the Selectivity in the assay filed under Homo sapiens is 600. For the same compound, in assay [2], the negative-log Kb (pKb) worked out at 7.9. Besides, the inhibition constant (Ki) is 3.16 µM in assay [1] and 0.00501 µM at Orexin receptor type 2.
For the compound `CC1(C)OC[C@H](NC(=O)Oc2ccccc2Cl)[C@H](c2ccccc2)O1`, the Selectivity in the assay listed under Homo sapiens was over 6. Also, the Ki in assay [1] was over 10 µM; on Orexin receptor type 2, 1.58 µM.
The matching figures for `CC1(C)OC[C@H](NC(=O)Nc2ccc(Br)cc2)[C@H](c2ccccc2)O1`: over 40, over 10 µM and 0.251 µM.
In the same order, the values of `CC1(C)OC[C@H](NC(=O)Nc2cccc(Br)c2)[C@H](c2ccccc2)O1` are over 9, over 10 µM and 1 µM.
In the same order, the values of `Cc1cc(Br)ccc1NC(=O)N[C@H]1COC(C)(C)O[C@H]1c1ccccc1` are 200, over 10 µM and 0.0398 µM.
Turning to `CC1(C)OC[C@H](NC(=O)Nc2ccccc2Cl)[C@H](c2ccccc2)O1`, the Selectivity in the assay listed under Homo sapiens is over 100. For the same compound, the negative-log Kb (pKb) in assay [2] came out at 6. For the same compound, the figures for the Ki (in assay [1]; at Orexin receptor type 2) were over 10 µM and 0.0794 µM, respectively.
For `Cc1ccc(/N=C(\NC#N)N[C@H]2COC(C)(C)O[C@H]2c2ccccc2)c(Br)c1`, the Selectivity in the assay filed under Homo sapiens is over 8. Also, the inhibition constant (Ki) in assay [1] is over 10 µM; on Orexin receptor type 2, 1.26 µM.
The matching figures for `CC1(C)OC[C@H](NC(=O)Nc2ccccc2-c2ccccc2Cl)[C@H](c2ccccc2)O1`: 5, 0.126 µM and 0.0251 µM.
Consider `CC1(C)OC[C@H](NC(=O)Nc2ccccc2Br)[C@H](c2ccccc2)O1`, for which, in assay [2], the pKb was found to be 6.3. Also, the Ki in assay [1] was 2 µM.
`CC1(C)OC[C@H](NC(=O)Nc2ccc(Cl)cc2Cl)[C@H](c2ccccc2)O1`: the Selectivity in the assay listed under Homo sapiens was 100. In addition, the pKb in assay [2] turned out to be 7. The results for the inhibition constant (Ki) (in assay [1]; at Orexin receptor type 2) were 2.51 µM and 0.02 µM, respectively.
As for `CC1(C)OC[C@H](NC(=O)Nc2ccccc2F)[C@H](c2ccccc2)O1`, the Selectivity in the assay listed under Homo sapiens is over 20. The inhibition constant Ki in assay [1] was over 10 µM; on Orexin receptor type 2, 0.398 µM.
In the assay filed under Homo sapiens, `CC1(C)OC[C@H](NC(=O)Nc2ccccc2-c2cccc(Cl)c2)[C@H](c2ccccc2)O1` yielded a Selectivity of 6. Besides, the Ki in assay [1] is 0.501 µM; at Orexin receptor type 2 it was 0.0794 µM.
`CC1(C)OC[C@H](NC(=O)Nc2ccccc2I)[C@H](c2ccccc2)O1`: the Selectivity in the assay filed under Homo sapiens is over 70. Moreover, the pKb in assay [2] is 6.5. Besides, the Ki in assay [1] was over 5.01 µM; on Orexin receptor type 2, 0.0794 µM.
As for `CC1(C)OC[C@H](NC(=O)Nc2ccccc2-c2ccccc2)[C@H](c2ccccc2)O1`, the Selectivity in the assay listed under Homo sapiens was 4. Besides, the inhibition constant Ki in assay [1] is 0.501 µM; on Orexin receptor type 2 it was 0.1 µM.
The matching figures for `CC1(C)OC[C@H](NC(=O)Cc2ccccc2Br)[C@H](c2ccccc2)O1`: over 7, over 10 µM and 1.58 µM.
The matching figures for `CC1(C)OC[C@H](NC(=O)Nc2ccccc2C(F)(F)F)[C@H](c2ccccc2)O1`: over 100, over 10 µM and 0.1 µM.
In the case of `CC1(C)OC[C@H](NC(=O)Nc2ccccc2)[C@H](c2ccccc2)O1`, the Selectivity in the assay filed under Homo sapiens was over 20. In addition, the Ki is over 10 µM in assay [1] and 0.501 µM at Orexin receptor type 2.
In the same order, the values of `CC1(C)OC[C@H](NC(=O)Nc2cc(Cl)ccc2Cl)[C@H](c2ccccc2)O1` are over 80, over 5.01 µM and 0.0631 µM.
In the same order, the values of `Cc1ccc(Cl)c(NC(=O)N[C@H]2COC(C)(C)O[C@H]2c2ccccc2)c1` are over 80, over 5.01 µM and 0.0631 µM.
In the same order, the values of `CC1(C)OC[C@H](NC(=O)Nc2ccccc2-c2cccs2)[C@H](c2ccccc2)O1` are 20, 1 µM and 0.0501 µM.
In the assay listed under Homo sapiens, `CC1(C)OC[C@H](NC(=O)Nc2ccccc2-c2cccnc2)[C@H](c2ccccc2)O1` yielded a Selectivity of over 20. The Ki in assay [1] is over 5.01 µM; on Orexin receptor type 2 it was 0.316 µM.
In the same order, the values of `CC1(C)OC[C@H](/N=C(\S)Nc2ccccc2Br)[C@H](c2ccccc2)O1` are over 30, over 10 µM and 0.398 µM.
